Source: ChEMBL document CHEMBL1150802, “Ampicillin-resistant non-beta-lactamase-producing Haemophilus influenzae in Spain: recent emergence of clonal isolates with increased resistance to cefotaxime and cefixime” (2007)
In brackets after ≈: the same amount, converted by molar mass.

Legend:
Type in all cases: functional
Haemophilus influenzae [1] = experiment: Antibacterial activity against beta-lactamase nonproducing ampicillin susceptible Haemophilus influenzae isolate by broth microdilution method
In short: (§1)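 Clinical isolates were tested by broth microdilution in Haemophilus test medium following CLSI guidelines, with H. influenzae ATCC 49247 as the QC strain. β-Lactamase was detected by chromogenic nitrocefin test. ftsI was PCR-amplified and sequenced across nt 936–1640 (aa 327–540). Classes: BLNAS (no mechanism), BLNAR (ftsI substitutions), BLPAR (β-lactamase only), BLPACR (both). Agents tested were amoxicillin, amoxicillin-clavulanate (2:1), cefaclor, cefuroxime, cefotaxime and cefixime.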

Haemophilus influenzae [2] = experiment: Antibacterial activity against beta-lactamase positive ampicillin resistant Haemophilus influenzae isolate by broth microdilution method; in short: as §1
Haemophilus influenzae [3] = experiment: Antibacterial activity against beta-lactamase nonproducing ampicillin resistant Haemophilus influenzae isolate by broth microdilution method; in short: as §1
Haemophilus influenzae [4] = experiment: Antibacterial activity against beta-lactamase producing amoxicillin-clavulanic acid-resistant Haemophilus influenzae isolate by broth microdilution method; in short: as §1
Haemophilus influenzae [5] = experiment: Antibacterial activity against beta-lactamase nonproducing ampicillin susceptible Haemophilus influenzae isolate assessed as percent susceptible isolates by broth microdilution method
In short: (§2)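 Broth microdilution in Haemophilus test medium per CLSI guidelines on clinical isolates, with H. influenzae ATCC 49247 as quality-control strain; β-lactamase production detected by nitrocefin chromogenic cephalosporin test; isolates classed by β-lactamase status and ftsI (PBP 3) sequencing of amino acids 327 to 540. Agents tested: amoxicillin, amoxicillin-clavulanic acid (2:1), cefaclor, cefuroxime, cefotaxime, cefixime.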

Haemophilus influenzae [6] = experiment: Antibacterial activity against beta-lactamase nonproducing ampicillin susceptible Haemophilus influenzae isolate assessed as percent resistant isolates by broth microdilution method; in short: as §1
Haemophilus influenzae [7] = experiment: Antibacterial activity against beta-lactamase positive ampicillin resistant Haemophilus influenzae isolate assessed as percent resistant isolates by broth microdilution method; in short: as §1
Haemophilus influenzae [8] = experiment: Antibacterial activity against beta-lactamase nonproducing ampicillin resistant Haemophilus influenzae isolate assessed as percent susceptible isolates by broth microdilution method; in short: as §1
Haemophilus influenzae [9] = experiment: Antibacterial activity against beta-lactamase nonproducing ampicillin resistant Haemophilus influenzae isolate assessed as percent resistant isolates by broth microdilution method; in short: as §1
Haemophilus influenzae [10] = experiment: Antibacterial activity against beta-lactamase producing amoxicillin-clavulanic acid-resistant Haemophilus influenzae isolate assessed as percent susceptible isolates by broth microdilution method; in short: as §2
Haemophilus influenzae [11] = experiment: Antibacterial activity against beta-lactamase producing amoxicillin-clavulanic acid-resistant Haemophilus influenzae isolate assessed as percent resistant isolates by broth microdilution method; in short: as §1
Haemophilus influenzae [12] = experiment: Antibacterial activity against Haemophilus influenzae group I isolates with ftsI gene mutation by broth microdilution method; in short: as §1
Haemophilus influenzae [13] = experiment: Antibacterial activity against Haemophilus influenzae group IIa isolates with ftsI gene mutation by broth microdilution method; in short: as §1
Haemophilus influenzae [14] = experiment: Antibacterial activity against Haemophilus influenzae group IIb isolates with ftsI gene mutation by broth microdilution method; in short: as §1
Haemophilus influenzae [15] = experiment: Antibacterial activity against Haemophilus influenzae group IIc isolates with ftsI gene mutation by broth microdilution method; in short: as §1
Haemophilus influenzae [16] = experiment: Antibacterial activity against Haemophilus influenzae group IId isolates with ftsI gene mutation by broth microdilution method; in short: as §1
Haemophilus influenzae [17] = experiment: Antibacterial activity against Haemophilus influenzae group III-like isolates with ftsI gene mutation by broth microdilution method; in short: as §1

Structure (SMILES) | MIC50 (Haemophilus influenzae [1]) [µg/mL] | MIC90 (Haemophilus influenzae [1]) [µg/mL] | MIC90 (Haemophilus influenzae [2]) [µg/mL] | MIC50 (Haemophilus influenzae [3]) [µg/mL] | MIC90 (Haemophilus influenzae [3]) [µg/mL] | MIC50 (Haemophilus influenzae [4]) [µg/mL] | MIC90 (Haemophilus influenzae [4]) [µg/mL] | Activity (Haemophilus influenzae [5]) [%] | Activity (Haemophilus influenzae [6]) [%] | Activity (Haemophilus influenzae [7]) [%] | Activity (Haemophilus influenzae [8]) [%] | Activity (Haemophilus influenzae [9]) [%] | Activity (Haemophilus influenzae [10]) [%] | Activity (Haemophilus influenzae [11]) [%] | MIC50 (Haemophilus influenzae [12]) [µg/mL] | MIC90 (Haemophilus influenzae [12]) [µg/mL] | MIC50 (Haemophilus influenzae [13]) [µg/mL] | MIC90 (Haemophilus influenzae [13]) [µg/mL] | MIC50 (Haemophilus influenzae [14]) [µg/mL] | MIC90 (Haemophilus influenzae [14]) [µg/mL] | also measured
C=CC1=C(C(=O)O)N2C(=O)[C@@H](NC(=O)/C(=N\OCC(=O)O)c3csc(N)n3)[C@H]2SC1 [CEFIXIME] | 0.06 (≈ 0.132 µM) | 0.06 (≈ 0.132 µM) | 0.06 (≈ 0.132 µM) | 0.06 (≈ 0.132 µM) | 0.25 (≈ 0.551 µM) | 0.06 | 0.12 | 100 | 0 | 0 | 99 | 1 | 100 | 0 | 0.06 (≈ 0.132 µM) | 0.12 (≈ 0.265 µM) | 0.06 (≈ 0.132 µM) | 0.25 (≈ 0.551 µM) | 0.06 (≈ 0.132 µM) | 0.12 (≈ 0.265 µM) | MIC50 (Haemophilus influenzae [2]): ≤ 0.01 µg/mL; MIC (Haemophilus influenzae [12]): 0.06 µg/mL (≈ 0.132 µM); MIC50 (Haemophilus influenzae [15]): 0.06 µg/mL (≈ 0.132 µM); MIC90 (Haemophilus influenzae [15]): 0.12 µg/mL (≈ 0.265 µM); MIC50 (Haemophilus influenzae [16]): 0.06 µg/mL (≈ 0.132 µM); MIC90 (Haemophilus influenzae [16]): 0.12 µg/mL (≈ 0.265 µM); MIC50 (Haemophilus influenzae [17]): 1 µg/mL (≈ 2.21 µM); MIC90 (Haemophilus influenzae [17]): 4 µg/mL (≈ 8.82 µM)
CO/N=C(\C(=O)N[C@@H]1C(=O)N2C(C(=O)O)=C(COC(C)=O)CS[C@H]12)c1csc(N)n1 [CEFOTAXIME] | ≤ 0.01 | 0.06 (≈ 0.132 µM) | 0.06 (≈ 0.132 µM) | 0.06 (≈ 0.132 µM) | 0.25 (≈ 0.549 µM) | 0.03 | 0.06 | 100 | 0 | 0 | 99 | 1 | 100 | 0 | 0.03 (≈ 0.0659 µM) | 0.12 (≈ 0.263 µM) | 0.06 (≈ 0.132 µM) | 0.25 (≈ 0.549 µM) | 0.06 (≈ 0.132 µM) | 0.12 (≈ 0.263 µM) | MIC (Haemophilus influenzae [1]): ≤ 0.01 µg/mL; MIC50 (Haemophilus influenzae [15]): 0.06 µg/mL (≈ 0.132 µM); MIC90 (Haemophilus influenzae [15]): 0.12 µg/mL (≈ 0.263 µM); MIC50 (Haemophilus influenzae [16]): 0.03 µg/mL (≈ 0.0659 µM); MIC90 (Haemophilus influenzae [16]): 0.12 µg/mL (≈ 0.263 µM); MIC50 (Haemophilus influenzae [17]): 0.5 µg/mL (≈ 1.1 µM); MIC90 (Haemophilus influenzae [17]): 4 µg/mL (≈ 8.78 µM)
CO/N=C(\C(=O)N[C@@H]1C(=O)N2C(C(=O)O)=C(COC(N)=O)CS[C@H]12)c1ccco1 [CEFUROXIME] | 0.5 (≈ 1.18 µM) | 1 (≈ 2.36 µM) | 1 (≈ 2.36 µM) | 2 (≈ 4.71 µM) | 4 (≈ 9.43 µM) | 1 | 2 | 100 | 0 | 0 | 98 | 2 | 100 | 0 | 0.5 (≈ 1.18 µM) | 2 (≈ 4.71 µM) | 2 (≈ 4.71 µM) | 4 (≈ 9.43 µM) | 2 (≈ 4.71 µM) | 2 (≈ 4.71 µM) | MIC50 (Haemophilus influenzae [2]): 1 µg/mL (≈ 2.36 µM); MIC (Haemophilus influenzae [12]): 0.5 µg/mL (≈ 1.18 µM); MIC50 (Haemophilus influenzae [15]): 2 µg/mL (≈ 4.71 µM); MIC90 (Haemophilus influenzae [15]): 2 µg/mL (≈ 4.71 µM); MIC (Haemophilus influenzae [16]): 0.5 µg/mL (≈ 1.18 µM); MIC50 (Haemophilus influenzae [16]): 0.5 µg/mL (≈ 1.18 µM); MIC90 (Haemophilus influenzae [16]): 4 µg/mL (≈ 9.43 µM); MIC50 (Haemophilus influenzae [17]): 4 µg/mL (≈ 9.43 µM); MIC90 (Haemophilus influenzae [17]): 8 µg/mL (≈ 18.9 µM)
